Assay outcomes from PubChem BioAssay.
Shown are actives, neighbours in structure and some others; about 3% of the full set was active somewhere.
PLCb3 inh: human PLC-beta3 inhibitors, primary screen, biochemical, fluorescence | 1-phosphatidylinositol 4,5-bisphosphate phosphodiesterase beta-3 (Homo sapiens), Q01970 | Purified PLC-beta3, fluorogenic substrate | inhibition, % at 12.2 µM | 370,000 tested, 0.18% active; in the data active = inhibition above about 11%;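 also: 0% = median of compound wells on plate and 100% = full blocker control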
Tn7 DDE FP: inhibitors of Tn7 peptide binding to fibrin DD(E), primary screen, biochemical, fluorescence polarization, human fibrin, Tn7 probe | 370,000 tested, 0.13% active | inhibition, % at 8.3 µM | Fibrinogen beta chain (Homo sapiens), P02675 | FP displacement of FITC-Tn7 peptide from fibrin DD(E); 0% = median of compound wells per plate;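 active = inhibition above the mean of compounds falling within the control limits plus 3 SD of them, cut at about 14% in these data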;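 also: 0% = plate median of compound wells and 100% = 10 µM Aha-Tn7 peptide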
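assay system = human clot-derived fibrin DD(E) complex | quantity = Fibrin-DD(E) at 2 µM final | timing = 10 min preincubation, 3 h with tracer, room temperature | signal = fluorescence polarization | measure = percent inhibition | benchmarks = high control wells with 10 µM unlabelled Aha-Tn7 peptide (full inhibition) | replicates = singlicate testing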
NRP1-CendR mod: modulators of CendR peptide binding to NRP-1, primary screen, biochemical, fluorescence polarization, uHTS. Neuropilin-1 (Homo sapiens), O14786. FAM-RPARPAR peptide binding to NRP-1. inhibition, % at 25 µM. 360,000 tested, 0.85% active;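 active = inhibition or corrected inhibition above about 18%, plus a signal ratio from 0.5 to 1.5, limit read from the data, passing the limit was not always enough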
Tn6 DDE FP: inhibitors of Tn6 peptide binding to fibrin DD(E), primary screen, biochemical, fluorescence polarization, human fibrin, Tn6 probe. Fibrinogen beta chain (Homo sapiens), P02675. Fibrin DD(E) TRITC-Tn6 fluorescence polarization displacement. inhibition, % at 8.3 µM. 370,000 tested, 0.21% active;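 active = inhibition above a per-campaign cutoff: mean of compounds within control limits plus 3 SD, cut at about 15% in these data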;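 also: 0% = median of all compound wells on the plate and 100% = blocking peptide control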
PLC-gamma1 inh: PLC-gamma1 enzyme inhibitors, primary screen, biochemical, fluorescence, purified enzyme; AID 720700, 2013; fluorogenic substrate; 370,000 tested, 0.84% active; inhibition, % at 12.2 µM; in the data active = inhibition above about 9.5%
proKLK7 act: proKLK7 zymogen activators, primary screen, biochemical, fluorescence intensity; Kallikrein-7 (Homo sapiens), P49862; purified proKLK7, EDANS-DABCYL substrate fluorescence; 100% is mature enzyme control, 0% vehicle; activation, % at 7 µM; 370,000 tested, 0.9% active;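 active = activation above the mean of all tested compounds plus 3 SD, computed per campaign excluding outliers beyond control limits, cut at about 13% in these data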
Target sequence (P49862 whole entry, looked up): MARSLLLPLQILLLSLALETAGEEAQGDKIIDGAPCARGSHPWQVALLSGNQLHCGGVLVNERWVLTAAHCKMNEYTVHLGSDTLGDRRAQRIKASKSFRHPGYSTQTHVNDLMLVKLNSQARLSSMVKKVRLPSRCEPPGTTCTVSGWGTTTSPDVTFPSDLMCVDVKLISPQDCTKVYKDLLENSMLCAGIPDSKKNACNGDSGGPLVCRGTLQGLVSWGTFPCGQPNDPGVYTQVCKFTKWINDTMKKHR
The depositor's hits bear a star; i = inactive; nt = no result given; + = active, no number.

SMILES	PLCb3 inh	Tn7 DDE FP	NRP1-CendR mod	Tn6 DDE FP	PLC-gamma1 inh	proKLK7 act
Cc1c(C2Nc3ccccc3NC3=C2C(=O)CC(C)(C)C3)cnn1C (stereo unspecified)	-253.1	15.4*	10.9	2.2	-220.5	-46.1
Cc1onc(-c2ccccc2)c1C(=O)N1CCCC1	-9.8	7.1	20.8*	4.1	0.0	-0.4
CCC(C)(C)NC(=O)C(c1ccco1)N(C(=O)c1csnn1)c1cccc(F)c1 (stereo unspecified)	-0.1	-1.8	33.6*	-5.3	-0.3	-0.2
C=CCn1c(COc2ccc(C)cc2)nnc1SCC(=O)Nc1cc(Cl)cc(Cl)c1	1.8	-5.5	nt	1.4	1.4	0.3
CC(N=C1NS(=O)(=O)c2ccccc21)C(=O)NCCCc1ccccc1 (stereo unspecified)	-3.1	-7.4	-13.7	2.8	-0.1	-0.1
N=C(N)c1ccc(N=Nc2c(O)ccc3c2[nH]c2ccccc23)cc1	1.6	5.6	72.5*	-15.1	4.8	-1.2
S=c1[nH]nc(-c2cc(-c3ccccc3)n[nH]2)n1/N=C/c1cccc2ccccc12	0.4	-1.9	nt	2.1	-1.1	-0.6
COC(=O)c1cc(C(C)c2ccccc2O)n2ccccc12 (stereo unspecified)	i	7.8	nt	8.1	i	11.8
CCc1cc(C(=O)c2ccc(OC)cc2)c(N)s1	-6.4	-1.3	-6.8	2.9	-2.4	-0.1
COc1ccc(C2NC(=O)c3ccccc3O2)cc1 (stereo unspecified)	-4.9	6.5	23.0*	-5.1	-1.5	-2.8
CCOC(=O)CNC(=O)N(C)[C@H]1C[C@H]2c3[nH]c4ccccc4c3CCN2C[C@H]1[C@H](C)O	-312.3	8.2	-5.9	7.2	-243.8	10.9
CCn1cc(C(=O)NCc2cccs2)c(=O)c2ccc(C)nc21	-2.2	-1.2	27.8*	-3.5	1.6	0.6
O=C(CSc1nc2sc3c(c2c(=O)n1-c1ccc(Cl)cc1)CCC3)Nc1ccc(C(=O)O)cc1	-4.8	-4.1	nt	10.6	-1.3	0.1
COc1ccc(-c2csc(N(CCCN(C)C)C(=O)c3ccc(Br)cc3)n2)cc1	-5.6	-1.1	22.4*	6.7	2.6	0.0
C=C1CCN([C@@H](CC(C)C)C(=O)NCc2ccc(Cl)c(Cl)c2)S(=O)(=O)c2ccccc21	1.8	0.1	32.5*	3.2	0.3	0.4
CC1CCCN(c2cccc3c2S(=O)(=O)N(Cc2cccc(Cl)c2)[C@@H](C)[C@H](c2ccccc2)O3)C1 (stereo partly specified)	0.1	-1.3	nt	-7.4	-0.9	-0.3
CCN(Cc1ccncc1)C(=O)c1cc(COc2ccc(F)cc2F)on1	1.9	-1.6	43.3*	-0.2	3.6	0.1
CN(C)CCN(C(=O)c1ccc2c(c1)OCCO2)c1nc2cc3c(cc2s1)OCO3	-6.3	-6.3	24.6*	5.1	0.3	-0.5
N#Cc1c(-c2ccccc2)[nH]c(=O)[nH]c1=O	-2.5	4.1	27.4*	6.8	-1.6	-1.0
COc1cccc2c1C(=O)c1c(O)c3c(c(O)c1C2=O)C[C@@](O)(C(=O)CO)C[C@@H]3OC1CC(N)C(O)C(C)O1 (stereo partly specified)	-99.6	12.8	144.4	+	-77.5	1.1
Cc1cccc(CNC(=S)OC2CCC23CCC(c2ccccc2)CC3)c1 (stereo unspecified)	-1.6	1.4	nt	0.8	-1.4	-0.1
CC(=O)N1CCN(C(=S)c2ccc([N+](=O)[O-])cc2)CC1	0.5	-3.6	18.4*	-5.8	4.0	0.2
CC1(c2nnc(Cc3ccccc3)o2)CC(c2cccc(Cl)c2)=NO1 (stereo unspecified)	2.0	-1.2	27.5*	3.7	1.9	0.5
O=C1NC(c2ccc3ccccc3c2)Nc2ccccc21 (stereo unspecified)	-295.1	3.2	-0.5	-3.4	-231.2	11.8
COc1ccc(CN2C/C(=C/c3ccc(C)cc3)N3C(=O)C[C@@H](c4ccccc4)N=C23)c(OC)c1	-8.9	2.3	nt	-3.5	-9.9	-1.1
SMILES	PLCb3 inh	Tn7 DDE FP	NRP1-CendR mod	Tn6 DDE FP	PLC-gamma1 inh	proKLK7 act
CCOC(=O)c1cnc2ccc(C)cc2c1NCCO	-3.6	5.2	26.7*	1.2	-0.6	0.8
Cc1ccc2nc(N3CCN(C)CC3)c(C=O)c(=O)n2c1	-189.5	5.4	21.6*	-1.9	-139.5	7.2
O=C(NCc1ccccc1)c1nc[nH]c1C(=O)N1CCN(c2ccccc2)CC1	-1.4	2.5	30.1*	-3.1	1.6	0.9
Clc1ccc(CNCC2CCCO2)cc1 (stereo unspecified)	-5.0	-1.7	8.9	-5.8	-0.5	-0.3
COc1ccc(NC(=O)c2cc3cc(OC)ccc3oc2=O)cc1	-7.4	1.4	-7.9	-0.4	-2.0	-0.1
O=C(OC12CCCN(C1)/C(=C/c1ccncc1)C2)c1ccc(Cl)cc1 (stereo unspecified)	-9.2	-7.4	nt	-11.3	-6.9	-0.2
CN(C)S(=O)(=O)N1CCCC(C(=O)c2ccc(-c3ccccc3)c(F)c2)C1 (stereo unspecified)	-1.1	3.1	20.0*	-2.8	5.2	0.0
COc1ccc(NS(=O)(=O)c2csc(C(=O)N3CCCC3)c2)c(OC)c1	-0.7	0.1	19.1*	-8.1	2.0	0.7
CCN(CC)C(=O)CN1C(=O)/C(=C/c2ccccc2)SC1=S	-5.1	-4.0	19.7*	2.3	2.7	0.2
COC(=O)[C@]12C[C@H](CC(=O)NCC3CCCCC3)C(=O)N(Cc3ccccc3)C1=C[C@H](COCc1ccccc1)O[C@@H]2C	-1.1	-7.4	nt	-3.6	-0.8	0.5
N#CCc1ccc(OC[C@@H](O)CN2CCC(C(O)(c3ccccc3)c3ccccc3)CC2)cc1	1.6	-3.5	nt	4.2	1.4	0.2
CC(C)CNC(=O)C1C(=O)Nc2ccccc2C(=O)N1C1CCCCC1 (stereo unspecified)	-11.2	-0.9	-1.2	-1.1	-9.1	0.0
CCc1ccc(NC(=O)CN(CC(=O)Nc2ccc(CC)cc2)CC(C)O)cc1 (stereo unspecified)	-1.1	-1.1	3.4	3.3	11.1*	0.5
Cc1ccc2c(CN3CCN(Cc4ccccc4)CC3)cc(=O)oc2c1	-6.8	0.0	17.8	2.6	0.7	-0.3
Fc1ccc(NC2CCC23CCC(c2ccccc2)CC3)cc1C(F)(F)F (stereo unspecified)	1.8	3.3	nt	-1.3	0.6	nt
